{"data": "Results collected from several papers", "observed": "cell growth or viability", "note": "Each line is one published result; the experiments were not run side by side. pIC50: −log10 of the molar value."}
{"Structure (SMILES)": "Cc1ccc(-c2ccc(O)cc2)c(C(=C2C=CC(=O)C=C2)c2ccc(O)cc2)c1C#Cc1ccc(O)cc1", "cell line": "HUVEC", "assay": "MTT", "setting": "48 h", "measurement": "pIC50", "value": "< 4.30"}
{"Structure (SMILES)": "COc1cccc2c1C(=O)c1c(O)c3c(c(O)c1C2=O)C[C@@](O)(C(=O)CO)C[C@@H]3O[C@H]1C[C@H](N)[C@H](O)[C@H](C)O1", "cell line": "HUVEC", "assay": "MTT", "setting": "48 h", "measurement": "IC50", "value": "2 µg/mL"}
{"Structure (SMILES)": "Nc1nc2sc(CCCCCCCc3ccc(C(=O)N[C@@H](CCC(=O)O)C(=O)O)cc3)cc2c(=O)[nH]1", "cell line": "R2/PCFT4", "setting": "96 h, pH 7.2", "measurement": "pIC50", "value": "< 6.00"}
{"Structure (SMILES)": "O=C(/C=C/C=C/c1ccc2c(c1)OCO2)N1CCCCC1", "cell line": "HUVEC", "assay": "MTT", "setting": "48 h", "measurement": "IC50", "value": "41.6 µg/mL"}
{"Structure (SMILES)": "Nc1nc2sc(CCCCCCCCc3ccc(C(=O)N[C@@H](CCC(=O)O)C(=O)O)cc3)cc2c(=O)[nH]1", "cell line": "R2/PCFT4", "setting": "96 h, pH 7.2", "measurement": "pIC50", "value": "< 6.00"}
{"Structure (SMILES)": "O=C(Nc1cccc2cccnc12)c1cnccn1", "cell line": "HFF-1", "assay": "MTT", "measurement": "pIC50", "value": "< 4.52"}
{"Structure (SMILES)": "CO[C@H]1/C=C\\C=C(/C)C(=O)NC2=CC(=O)C(NCCN(C)C)=C(C[C@@H](C)C[C@H](OC)[C@H](O)[C@@H](C)/C=C(\\C)[C@@H]1OC(N)=O)C2=O", "cell line": "HUVEC", "assay": "MTT", "measurement": "pIC50", "value": 6.06}
{"Structure (SMILES)": "COc1cc(Nc2nccc(-c3cnn4nc(OC)ccc34)n2)cc(C(F)(F)F)c1", "cell line": "NCI-H1048", "assay": "ATP luminescence", "measurement": "pIC50", "value": 6.42}
{"Structure (SMILES)": "CN1c2ccccc2C(=O)N2[C@H](C(=O)Nc3ccc(/C=C/C(=O)NO)cc3)Cc3c([nH]c4ccccc34)[C@@H]12", "cell line": "HUVEC", "measurement": "pIC50", "value": 5.13}
{"Structure (SMILES)": "OCc1ccc2c(c1C#Cc1ccc(O)cc1)C(c1ccc(O)cc1)(c1ccc(O)cc1)c1cc(O)ccc1-2", "cell line": "HUVEC", "assay": "MTT", "setting": "48 h", "measurement": "pIC50", "value": "< 4.30"}
{"Structure (SMILES)": "Nc1nc2sc(CCCc3ccc(C(=O)N[C@@H](CCC(=O)O)C(=O)O)cc3)cc2c(=O)[nH]1", "cell line": "R2/PCFT4", "setting": "96 h, pH 7.2", "measurement": "pIC50", "value": "< 6.00"}
{"Structure (SMILES)": "COC1=C2C[C@@H](C)C[C@H](OC)[C@H](O)[C@@H](C)/C=C(\\C)[C@H](OC(N)=O)[C@@H](OC)/C=C\\C=C(/C)C(=O)NC(=CC1=O)C2=O", "cell line": "HUVEC", "assay": "MTT", "measurement": "pIC50", "value": 7.39}
{"Structure (SMILES)": "CC(C)C[C@H](NC(=O)[C@H](Cc1ccccc1)NC(=O)c1cnccn1)B(O)O", "cell line": "NCI-H2286", "assay": "ATP luminescence", "measurement": "pIC50", "value": 8.18}
{"Structure (SMILES)": "CCCCN(Cc1ccc(C(=O)NO)cc1)C(=O)Nc1ccccc1", "cell line": "HAL-01", "assay": "ATP luminescence", "setting": "72 h", "measurement": "pIC50", "value": 5.04}
